# According to ChEMBL document CHEMBL1817574, “Development of novel conformation-constrained cytotoxic derivatives of cheliensisin A by embedment of small heterocycles” (Eur J Med Chem, 2011):
# What was measured:
# HL-60 [1] = test: Cytotoxicity against human HL60 cells after 48 hrs by MTT assay; format: functional, cell-based; conditions: HL-60, 48 h
# Outline: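 Log-phase HL-60 cells were seeded at 1.25 × 10⁵ cells/mL and treated in four replicates across various concentrations for 48 h. MTT (5 mg/mL solution) was then added and incubated a further 4 h. The wells were then solubilised with 10% SDS–5% isobutanol–0.012 mol/L HCl before the colorimetric read-out.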
# SMMC-7721 = test: Cytotoxicity against human SMMC7721 cells after 48 hrs by MTT assay; format: functional, cell-based; conditions: SMMC-7721, 48 h
# A549 = test: Cytotoxicity against human A549 cells after 48 hrs by MTT assay; format: functional, cell-based; conditions: A549, 48 h
# SK-BR-3 = test: Cytotoxicity against human SKBR3 cells after 48 hrs by MTT assay; format: functional, cell-based; conditions: SK-BR-3, 48 h
# PANC-1 = test: Cytotoxicity against human PANC1 cells after 48 hrs by MTT assay; format: functional, cell-based; conditions: PANC-1, 48 h
# [2] = Chemical stability of the compound in 0.1 M phosphate buffer at pH 7.0 at 0.1 mg/mL after 12 hrs by HPLC analysis; format: physicochemical; conditions: pH 7, 12 h
# HL-60 [3] = test: Ratio IC50 for cheliensisin A to compound for human HL60 cells after 48 hrs by MTT assay; format: functional
Stability [2],SMILES,IC50 (HL-60 [1]) [µM],IC50 (SMMC-7721) [µM],IC50 (A549) [µM],IC50 (SK-BR-3) [µM],IC50 (PANC-1) [µM],Ratio IC50 (HL-60 [3])
–,C/C=C/C1=N[C@H]([C@H]2OC(=O)C=C[C@@H]2OC(C)=O)[C@@H](c2ccccc2)O1,6.93,> 40,> 40,18,24.4,–
–,CC(=O)O[C@H]1C=CC(=O)O[C@@H]1[C@H]1N=C(c2ccccc2)O[C@@H]1c1ccccc1,> 40,> 40,> 40,> 40,> 40,–
–,CC(=O)O[C@H]1C=CC(=O)O[C@@H]1[C@H]1N=C(C)O[C@@H]1c1ccccc1,2.52,16.3,> 40,7.26,16.6,–
Stable,CC(=O)O[C@H]1C=CC(=O)O[C@@H]1[C@@H]1N=C(/C=C/c2ccccc2)O[C@@H]1c1ccccc1,0.48,21,18.9,4.03,4.1,4
–,CC(=O)O[C@H]1C=CC(=O)O[C@@H]1c1nc(-c2ccccc2)oc1-c1ccccc1,2.59,15.7,14.7,12,13.9,–
–,CC(=O)O[C@H]1C=CC(=O)O[C@@H]1[C@H]1N=C(C(=O)c2ccccc2)O[C@@H]1c1ccccc1,> 40,> 40,> 40,> 40,> 40,–
–,CC(=O)O[C@H]1C=CC(=O)O[C@H]1[C@H]1OC(C)(C)O[C@@H]1c1ccccc1,> 40,> 40,> 40,> 40,> 40,–
Stable,CC(=O)O[C@H]1C=CC(=O)O[C@@H]1c1nc(/C=C/c2ccccc2)oc1-c1ccccc1,5.89,24.6,24.8,7.36,7.22,–
–,CC(=O)O[C@H]1C=CC(=O)O[C@@H]1[C@@H](NC(=O)/C=C/c1ccccc1)[C@H](O)c1ccccc1,> 40,> 40,> 40,> 40,> 40,–
Stable,CC(=O)O[C@H]1C=CC(=O)O[C@H]1[C@H]1O[C@@H]1c1ccccc1 [CHELIENSISIN A],1.97,4.7,5.99,20.3,25.7,–
–,CC(=O)O[C@H]1C=CC(=O)O[C@@H]1[C@@H]1N=C(c2ccccc2)O[C@@H]1c1ccccc1,4.3,17.7,18.3,3.65,12.8,–
–,CC(=O)O[C@H]1C=CC(=O)O[C@@H]1[C@@H](NC(=O)Cc1ccccc1)[C@H](O)c1ccccc1,5.19,> 40,> 40,38.8,> 40,–
–,C/C=C/C1=N[C@@H]([C@H]2OC(=O)C=C[C@@H]2OC(C)=O)[C@@H](c2ccccc2)O1,1.26,14.5,30.7,2.22,3.87,–
–,CC(=O)O[C@H]1C=CC(=O)O[C@@H]1[C@H](NC(=O)c1ccccc1)[C@H](O)c1ccccc1,> 40,> 40,> 40,> 40,> 40,–
–,CC(=O)O[C@H]1C=CC(=O)O[C@H]1[C@H]1OC(=O)O[C@@H]1c1ccccc1,> 40,> 40,> 40,> 40,> 40,–
Stable,CC(=O)O[C@H]1C=CC(=O)O[C@@H]1/C=C/c1ccccc1,2.68,29,38.8,4.63,7.95,–
–,CC(=O)O[C@H]1C=CC(=O)O[C@@H]1[C@@H](O)[C@H](O)c1ccccc1,> 40,> 40,> 40,> 40,> 40,–
–,CC(=O)O[C@H]1C=CC(=O)O[C@@H]1[C@@H](O)[C@@H](Nc1ccccc1)c1ccccc1,> 40,> 40,> 40,> 40,> 40,–
–,C/C=C\C1=N[C@H]([C@H]2OC(=O)C=C[C@@H]2OC(C)=O)[C@@H](c2ccccc2)O1,4.59,27,> 40,> 40,23,–
–,CC(=O)O[C@H]1C=CC(=O)O[C@@H]1[C@H]1N=C(Cc2ccccc2)O[C@@H]1c1ccccc1,17.8,> 40,> 40,35.2,> 40,–
–,C/C=C\c1nc([C@H]2OC(=O)C=C[C@@H]2OC(C)=O)c(-c2ccccc2)o1,> 40,> 40,> 40,> 40,> 40,–
–,CC(=O)O[C@H]1C=CC(=O)O[C@@H]1[C@H]1N=C(/C=C/c2ccccc2)O[C@@H]1c1ccccc1,4.05,24,21.9,23.1,21.1,–
